Hits are enriched below; roughly 1.9% of the tested compounds scored in any of these assays.
ABHD5 PLIN5 PPI = inhibitors of human ABHD5-perilipin-5 interaction; Q00G26+Q8WTS1; Split G. princeps luciferase complementation, luminescence, 4 h; inhibition, % at 4 µM; 360,000 compounds, 0.78% hits; AID 602281;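 active = inhibition above the mean inhibition across every tested compound plus 3 SD, cut at about 22% in these data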;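 note: 0% = DMSO only wells and the 100% control is not disclosed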
Target sequence (Q00G26 whole entry, looked up): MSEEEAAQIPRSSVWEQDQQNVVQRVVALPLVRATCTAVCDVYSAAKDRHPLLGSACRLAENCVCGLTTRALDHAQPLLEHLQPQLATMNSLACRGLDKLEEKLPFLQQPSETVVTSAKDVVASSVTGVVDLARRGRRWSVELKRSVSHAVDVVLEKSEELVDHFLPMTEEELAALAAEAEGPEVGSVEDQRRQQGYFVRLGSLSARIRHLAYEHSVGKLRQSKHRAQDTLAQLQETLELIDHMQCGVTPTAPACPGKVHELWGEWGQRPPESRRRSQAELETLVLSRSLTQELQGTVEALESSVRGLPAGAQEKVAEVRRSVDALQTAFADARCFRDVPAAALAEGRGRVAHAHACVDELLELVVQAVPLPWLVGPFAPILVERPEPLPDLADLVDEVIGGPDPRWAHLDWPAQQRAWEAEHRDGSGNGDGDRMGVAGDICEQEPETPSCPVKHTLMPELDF
Target sequence (Q8WTS1 whole entry, looked up): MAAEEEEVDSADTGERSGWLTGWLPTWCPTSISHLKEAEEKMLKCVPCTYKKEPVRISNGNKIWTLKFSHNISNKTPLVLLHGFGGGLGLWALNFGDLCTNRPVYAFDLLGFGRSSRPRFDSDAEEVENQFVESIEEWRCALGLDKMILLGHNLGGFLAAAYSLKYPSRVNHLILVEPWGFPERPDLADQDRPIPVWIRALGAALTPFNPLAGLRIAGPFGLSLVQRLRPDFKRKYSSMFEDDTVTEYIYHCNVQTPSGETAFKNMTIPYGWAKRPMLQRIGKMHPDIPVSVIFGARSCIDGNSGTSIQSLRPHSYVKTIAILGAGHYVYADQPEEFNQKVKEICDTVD
Hsp70 act = Hsp70 transcriptional activation, primary screen | 200,000 compounds, 0.04% hits | activation, % at 10 µM | AID 1203 | HeLa Hsp70 promoter luciferase reporter, luminescence; scaled: vehicle 0, proteasome-inhibitor control 100%;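 active = activation above the mean across all tested compounds plus 3 SD, cutoff set per campaign, cut at about 5.5% in these data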;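 note: 100% = MG132 at 30 µM as the positive control and 0% = DMSO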
FXN GAA850 act = frataxin GAA850 promoter activation; HEK293 lucGAA850 FXN promoter luciferase reporter, 24 h; percent of 10 µM SAHA response; activation, % at 6 µM; 360,000 compounds, 0.56% hits; AID 540364;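 active = activation above the average of all compounds screened plus 3 SD, cutoff fixed separately per campaign, cut at about 7.5% in these data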;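 note: 0% = DMSO wells and 100% = 10 µM SAHA wells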
H9c2 TAG inh = triacylglycerol accumulation inhibition; H9c2 cells, Nile Red lipid (TAG) fluorescence; cells loaded with 200 µM oleic acid; inhibition, % at 12.5 µM; 230,000 compounds, 0.66% hits; AID 651582;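 active = pattern-corrected inhibition of lipid staining of at least 50% with the nuclear-stain viability signal not falling by more than 50%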;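 note: 0% = DMSO wells and 100% = triacsin C control wells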
Rad51 HR inh = blocks human Rad51 in homologous recombination; 200,000 compounds, 0.085% hits; inhibition, % at 10 µM; hRad51 DNA strand exchange, fluorescence dequenching;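 active = inhibition above 40% at the single screening dose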;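 note: 0% = DMSO control wells and 100% = blanks with heterologous ssDNA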
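System: human Rad51 nucleoprotein filaments preassembled on unlabelled ssDNA. Reagent: labelled 47-mer dsDNA for strand exchange. Schedule: 30-min compound preincubation and 15-min exchange, both room temperature. Measured by: FRET fluorescence dequenching, excitation 485 nm, emission 520 nm. Read-out: Fluorescence-based percent inhibition, control- and blank-normalised. Benchmarks: plate controls and plate blanks.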
HIF act = HIF pathway transcriptional activation. U2OS HRE-luciferase reporter, luminescence; normalized: DMSO 0%, desferrioxamine 100%. activation, % at 7.5 µM (by protocol). 300,000 compounds, 0.32% hits;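 active = mean activation of at least 10% of the iron chelator positive control signal, with at least half of replicates also reaching 10%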
GAA30 FXN cntr = GAA30 FXN promoter activation counter-screen; shares compounds with FXN GAA850 act; HEK293 lucGAA30 FXN promoter luciferase, 24 h; DMSO = 0%, 5 µM ipriflavone = 100%; activation, % at 6 µM; 1,900 compounds, 66% hits; AID 588350;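 active = mean activation above the mean of solvent-only control wells plus 3 SD, cut at about 22% in these data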;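 note: counterscreen of GAA850 promoter hits where activity marks nonselective or luminescence artifacts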
GAA850 confirm = GAA850 FXN promoter activation confirmation. shares compounds with FXN GAA850 act. HEK293 lucGAA850 FXN promoter luciferase reporter, 24 h; 100% = activation by SAHA. activation, % at 6 µM. 1,900 compounds, 86% hits. AID 588351;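 active = mean activation above a set limit taken from the primary screen, cut at about 8% in these data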;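 note: 0% = DMSO wells and 100% = 10 µM SAHA wells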
Starred values were filed as active, the others as inactive; . = no result shown.

SMILES	ABHD5 PLIN5 PPI	Hsp70 act	FXN GAA850 act	H9c2 TAG inh	Rad51 HR inh	HIF act	GAA30 FXN cntr	GAA850 confirm
COc1ccccc1-c1cc(C(F)(F)F)c(C#N)c(=O)[nH]1	-5	0	2	-7	16	0	.	.
COc1ccccc1Oc1ccc(N/C=C/C(=O)c2ccco2)cc1	1	0	12*	-1	6	2	83*	34*
O=C1CCCC2=C1C(c1ccccc1)C1C(=O)c3ccccc3C1=N2 (stereo unspecified)	9	0	1	.	8	0	.	.
Cc1nc2ccc(C(=O)Nc3ccccc3Cl)cc2s1	-5	.	3	-3	.	2	.	.
CCOC(=O)[C@H]1[C@H]2COc3ccc(Br)cc3[C@@H]2N2C(=O)c3c(C)cc(C)cc3NC(=O)[C@@]12C	5	.	14*	-8	.	.	28*	19*
COc1cc(C(=O)OCC(=O)Nc2cccc(S(=O)(=O)N3CCOCC3)c2)ccc1OCC(C)C	-7	.	0	14	.	0	.	.
CN(CC(=O)Nc1ccc(F)c(F)c1F)C(=O)c1ccc2c(c1)S(=O)(=O)N=C1CCCCCN12	3	.	0	-6	.	0	.	.
COc1ccccc1Nc1nc(-c2cccs2)cs1	-14	0	10*	.	-8	.	126*	40*
CCc1nnc(NC(=O)C2CCN(C(=O)c3ccco3)CC2)s1	6	.	1	.	.	1	.	.
CCCc1nc2ccccc2c2nc(N)nn12	-9	0	8.5*	.	11	0	16	7
COc1ccc(CCNC(=O)c2cc(-c3ccco3)on2)cc1OC	0	0	13*	-2	3	17*	77*	34*
CC(=O)c1ccc(OCc2cn(CC(=O)c3ccc(O)cc3)nn2)c(C)c1	6	.	0	-2	.	.	.	.
CCCCC(=O)NC(=S)Nc1cccc(Cl)c1N1CCCCC1	13	0	10*	.	17	0	13	9.6*
O=C(O)c1nc(NCCc2ccccc2)ncc1Cl	-2	.	2	.	.	-1	.	.
CC(C)OC(=O)n1c(=S)oc2ccccc21	-7	0	3	.	4	0	.	.
NC(=O)[C@@H]1CCCN1C(=O)c1ccc2oc(CCc3ccccc3)nc2c1	2	.	7.8*	0	.	3	74*	31*
COc1ccc(OC)c(/C=N/N(C)c2ccccc2)c1	-9	0	7.9*	.	-2	3	127*	43*
COc1ccc(Nc2ccc3c(c2)=NC2(CCCCC2)[N+]=3[O-])cc1	-7	0	17*	48	0	-8	50*	106*
CCCNC(=O)c1oc2ccc3c(c2c1C)C(=O)CC(C)(C)O3	-2	0	7.9*	-45	-1	3	107*	36*
CCOC(=O)c1[nH]c2c(c1C)C(=O)CC(c1ccco1)C2 (stereo unspecified)	13	1	0	38	-3	2	.	.
CC1(c2nnnn2Cc2ccccc2)CCC(=O)N1CCc1ccc(O)cc1 (stereo unspecified)	5	.	.	.	.	.	.	.
O=C1NC(Cc2ccccc2)C(=O)N1Cc1cc([N+](=O)[O-])cc2c1OCOC2 (stereo unspecified)	-2	0	0	-12	7	1	.	.
O=C(Nc1ccc(Cl)cc1)Nc1cccnc1	0	0	8.4*	.	.	1	63*	21*
O=c1c2ccccc2nc(SCc2nc3ccccc3s2)n1CCCO	10	0	14*	.	-10	4	102*	43*
CC(C)(C)n1nnnc1C(c1cccnc1)N(Cc1ccccc1)Cc1ccco1 (stereo unspecified)	6	0	7.9*	16	.	0	11	9.0*
SMILES	ABHD5 PLIN5 PPI	Hsp70 act	FXN GAA850 act	H9c2 TAG inh	Rad51 HR inh	HIF act	GAA30 FXN cntr	GAA850 confirm
O=C(O)c1ccc(CSc2nc3ccccc3[nH]2)cc1	-14	.	-1	-5	.	-1	.	.
O=C(Nc1ccc2c(c1)OCO2)c1n[nH]c(=O)c2ccccc12	6	.	9.8*	13	9	3	100*	40*
Oc1ccc(/C=N/Nc2ccnc3cc(Cl)ccc23)c(O)c1	6	.	12*	10	3	2	60*	19*
[O-][N+]1=c2ccc(Nc3ccccc3)cc2=NC12CCCCC2	-19	0	10*	.	2	-1	46*	70*
N#Cc1ccc(S(=O)(=O)N2CCCCC2c2cc(C(=O)Nc3cccc4c3CCCC4)no2)cc1 (stereo unspecified)	2	.	7.9*	-3	.	.	27*	12*
CC(C)(C)c1ccc(S(=O)(=O)N2CCNC(=O)C2)cc1	-2	.	0	-13	.	.	.	.
COc1ccc(-c2cn3cccc(C)c3n2)cc1Br	2	0	8.4*	.	9	1	120*	37*
CC1(C)CC(=O)C2=C(C1)NC1=C(C(=O)c3ccccc31)C2c1ccccc1 (stereo unspecified)	10	0	-2	.	.	0	.	.
CCC(=O)Nc1cccc(NC(=S)NC(=O)c2ccc(C)cc2)c1	3	0	8.2*	.	1	2	107*	34*
CCCC(=O)NC(=S)Nc1cccc(Cl)c1N1CCCCC1	-9	0	3	.	0	-1	.	.
CS(=O)(=O)c1nc(-c2cccs2)cc(C(F)(F)F)n1	.	1	.	.	-1	-6	.	.
COc1cccc(Nc2nc(C(N)COCc3ccccc3)cs2)n1 (stereo unspecified)	11	.	4	29	.	.	.	.
Cc1cc(NC(=O)c2ccc(S(=O)(=O)N(C)CC3CCCO3)cc2)no1 (stereo unspecified)	-7	0	3	17	24	0	.	.
CC1(C(=O)OCc2cc(=O)n3cc(Br)ccc3n2)CC1(Cl)Cl (stereo unspecified)	-3	0	8.9*	3	-22	2	99*	40*
Cc1ccc(NC(=O)CSCC(=O)Nc2ccccc2N2CCCCC2)cc1	-9	.	12*	-2	.	1	13	13*
COc1ccccc1/C=N\NC(=O)c1c(C)nc2ccc(Cl)cn12	3	.	0	1	.	1	.	.
CCC(=O)N1CCC1(C)C(=O)Nc1cccc2cccnc12 (stereo unspecified)	4	.	-1	-10	.	.	.	.
CN1CCN(C(=S)SCC(=O)Nc2nc(-c3ccccc3)c(-c3ccccc3)o2)CC1	5	0	-2	.	-10	0	.	.
O=C(NCCCN1CCOCC1)/C(=C/c1ccc(-c2cccc([N+](=O)[O-])c2)o1)NC(=O)c1ccccc1	-3	.	0	17	.	.	.	.
COC(=O)/C(=C\c1ccc(O)cc1)c1nc2ccccc2[nH]1	-4	0	2	0	3	2	.	.
Cc1c(C(=O)NCC2CCCO2)sc2nc(-c3ccc(F)cc3)cn12 (stereo unspecified)	2	0	17*	12	9	2	61*	21*
COc1ccc(CNC(=O)c2c(-c3cc(Cl)c(OC)c(Cl)c3)noc2C)cc1	-6	0	10*	7	1	.	17	11*
Cc1cc(C)nc(N/N=C/c2ccccc2)n1	-6	0	1	.	0	2	.	.
C[C@@]12CCC=C[C@H]1[C@H](c1ccccc1Br)N(Cc1ccccc1)C2=O	1	.	3	-32	.	.	.	.

Bioassay records: PubChem BioAssay, several laboratories
